Laboratory results as given in ChEMBL document CHEMBL5715941, “AZD1152, a selective inhibitor of Aurora B kinase, inhibits human tumor xenograft growth by inducing apoptosis” (Clin Cancer Res, 2007).
Active and inactive are the calls of the source.

Legend:
SW-620 [1] = experiment: Antitumor activity against human SW620 cells xenografted in nude athymic rat assessed as proportion of polyploid DNA content in tumor cells at 25 mg/kg/day, iv for 1 to 5 consecutive days by flow cytometry analysis relative to control; type: functional; conditions: time 1-5 day
Summary of the method: (§1)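 Nude rats with SW620 xenografts (0.5-1 cm3) were given vehicle or AZD1152 at 25 mg/kg/d as an i.v. bolus once daily on days 1-4. Subgroups (n = 3) were killed on days 0, 5, 9, 12, 16 and 19. Disaggregated tumors were analyzed by flow cytometry for PhH3 (% of control) and for 4N and >4N DNA (fold over control).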

SW-620 [2] = experiment: Antitumor activity against human SW620 cells xenografted in immunodeficient Swiss athymic mouse assessed as inhibition of tumor volume at 150 mg/kg/day, sc for 48 hrs on days 7 to 9 and measured on day 23 relative to control; type: functional; conditions: SW-620, 408 h, time 17 day
Summary of the method: (§2)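 Male Swiss athymic nude mice, 8-12 wk; tumor cells (1×10^6-1×10^7, 50:50 Matrigel) implanted s.c. on flank. Randomized (n = 8-11) at 0.2-0.5 cm3. AZD1152 in Tris buffer pH 9, or vehicle (0.3 mol/L Tris), by 48-h s.c. osmotic mini-pump infusion (two 24-h pumps in sequence). Caliper volumes up to 3×/week; growth inhibition from change in control vs treated volume; one-tailed t test.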

SW-620 [3] = experiment: Antitumor activity against human SW620 cells xenografted in nude athymic rat assessed as reduction in total cellular content at 25 mg/kg/day, iv for 4 consecutive days and measured on 5 day by H&E staining based immunohistochemistry analysis; type: functional, organism-based
Summary of the method: (§3)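 Nude rats bearing SW620 tumors were dosed i.v. with AZD1152 at 25 mg/kg/d or with vehicle on days 1-4. Subgroups (n = 3) were killed at set days. Tumor and bone marrow sections were H&E-stained and examined histologically.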

SW-620 [4] = experiment: Antitumor activity against human SW620 cells xenografted in nude athymic rat assessed as tumor growth inhibition at 25 mg/kg/day, iv for 4 consecutive days and measured at 8 day relative to control; type: functional; conditions: SW-620, 192 h
Summary of the method: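 Male nude rats with established SW620 xenografts, randomized at 0.5-1 cm3, received vehicle or AZD1152 (25 mg/kg, in Tris pH 9) as a once-daily i.v. bolus for 4 consecutive days. Tumor volume was measured by caliper (n = 10); growth inhibition relative to vehicle.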

SW-620 [5] = experiment: Antitumor activity against human SW620 cells xenografted in nude athymic rat assessed as high degree of pleomorphism at 25 mg/kg/day, iv for 4 consecutive days and measured on 5 day by H&E staining based immunohistochemistry analysis; type: functional, organism-based; summary of the method: as §3
SW-620 [6] = experiment: Antitumor activity against human SW620 cells xenografted in Swiss nude mouse assessed as reduction in PhH3 at Ser10 residue at 70 mg/kg/day, sc over 48 hrs by immunohistochemistry analysis; type: functional, organism-based
Summary of the method: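 Male nude mice bearing SW620 tumors (n = 4/group) had 48-h s.c. mini-pump infusion of AZD1152 (70 mg/kg/d) or vehicle. Excised tumor sections were stained with H&E, or immunostained for PhH3 Ser10 with rabbit polyclonal antibody, HRP-polymer detection and hematoxylin counterstain.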

A549 = experiment: Antitumor activity against human A549 cells xenografted in immunodeficient Swiss athymic mouse assessed as maximum inhibition of tumor volume at 150 mg/kg/day, sc for 48 hrs on days 13 to 15 and measured on day 26 relative to control; type: functional; conditions: A549, 336 h, time 14 day; summary of the method: as §2
SW-620 [7] = experiment: Antitumor activity against human SW620 cells xenografted in nude athymic rat assessed as myelosuppression at 25 mg/kg/day, iv for 4 consecutive days by flow cytometric analysis; type: functional, organism-based; conditions: time 4.0 day
SW-620 [8] = experiment: Antitumor activity against human SW620 cells xenografted in Swiss nude mouse assessed as inhibition in PhH3 level at 10 to 150 mg/kg/day, sc measured over 48 hrs by flow cytometry analysis relative to control; type: functional; conditions: dose 10-150 mg/kg/day
Summary of the method: (§4)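 Male nude mice with palpable s.c. SW620 tumors (n = 4/group) received AZD1152 (0.5-150 mg/kg/d) or vehicle by constant 48-h s.c. mini-pump infusion. Tumors were then excised, fixed and disaggregated. Flow cytometry with propidium iodide gave DNA content (2N, 4N, >4N), and rabbit anti-PhH3 with fluorescein anti-rabbit IgG gave PhH3-positive cells (%).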

SW-620 [9] = experiment: Antitumor activity against human SW620 cells xenografted in nude athymic rat assessed as larger multinucleated tumor cells at 25 mg/kg/day, iv for 4 consecutive days and measured on 9 day by H&E staining based immunohistochemistry analysis; type: functional, organism-based; summary of the method: as §3
SW-620 [10] = experiment: Antitumor activity against human SW620 cells xenografted in nude athymic rat assessed as increase in cleaved caspase-3 at 25 mg/kg/day, iv for 4 consecutive days and measured on 9 day by H&E staining based immunohistochemistry analysis; type: functional, organism-based
Summary of the method: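 Nude rats bearing SW620 tumors received i.v. AZD1152 at 25 mg/kg/d or vehicle on days 1-4 (n = 3 per time point). Tumor sections were immunostained for cleaved caspase-3 (HRP polymer). The percentage area of brown staining per field was quantified by color-threshold image analysis over six fields per section at ×20.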

SW-620 [11] = experiment: Antitumor activity against human SW620 cells xenografted in Swiss nude mouse assessed as accumulation in proportion of 2N DNA content at 70 mg/kg/day, sc over 48 hrs by flow cytometry analysis relative to control; type: functional; summary of the method: as §4
HCT-116 = experiment: Antitumor activity against human HCT-116 cells xenografted in immunodeficient Swiss athymic mouse assessed as maximum inhibition of tumor volume at 150 mg/kg/day, sc for 48 hrs on days 11 to 13 and measured on day 18 relative to control; type: functional; conditions: HCT-116, 192 h, time 8 day; summary of the method: as §2
SW-620 [12] = experiment: Antitumor activity against human SW620 cells xenografted in immunodeficient Swiss athymic mouse assessed as maximum inhibition of tumor volume at 25 mg/kg/day, iv for 3 days on days 6 to 8 and measured on day 13 relative to control; type: functional; conditions: SW-620, 192 h, time 8 day
Summary of the method: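 Male Swiss nude mice bearing s.c. flank SW620 xenografts (cells in Matrigel), randomized (n = 8-11) at 0.2-0.3 cm3. AZD1152 in Tris buffer pH 9, or vehicle, given as a once-daily i.v. or i.p. bolus. Caliper volumes up to 3×/week; inhibition from change in control vs treated volume; one-tailed t test.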

SW-620 [13] = experiment: Antitumor activity against human SW620 cells xenografted in nude athymic rat assessed as proportion of 4N DNA content in tumor cells at 25 mg/kg/day, iv for 1 to 5 consecutive days by flow cytometry analysis relative to control; type: functional; conditions: time 1-5 day; summary of the method: as §1
HL-60 = experiment: Antitumor activity against human HL-60 cells xenografted in immunodeficient Swiss athymic mouse assessed as inhibition of tumor volume at 150 mg/kg/day, sc for 48 hrs on days 16 to 18 and measured on day 35 relative to control; type: functional; conditions: HL-60, 480 h, time 20 day; summary of the method: as §2
SW-620 [14] = experiment: Antitumor activity against human SW620 cells xenografted in immunodeficient Swiss athymic mouse assessed as maximum inhibition of tumor volume at 10 mg/kg/day, sc for 48 hrs on days 7 to 9 and measured on day 10 relative to control; type: functional; conditions: SW-620, 96 h, time 4 day; summary of the method: as §2
SW-620 [15] = experiment: Antitumor activity against human SW620 cells xenografted in nude athymic rat assessed as most affect in leukocyte population at 25 mg/kg/day, iv for 4 consecutive days by flow cytometric analysis; type: functional, organism-based; conditions: time 4.0 day

For `CCN(CCCOc1ccc2c(Nc3cc(CC(=O)Nc4cccc(F)c4)[nH]n3)ncnc2c1)CCOP(=O)(O)O` [BARASERTIB], the Activity (SW-620 [1]) was 67%, the inhibition in vivo at 150 mg/kg/day (SW-620 [2]) was 87% and the Activity (SW-620 [3]) was “Active”. For the same compound, the inhibition in vivo at 25 mg/kg/day (SW-620 [4]) was 93%, the Activity (SW-620 [5]) was “Active” and the Activity (SW-620 [6]) was “Active”. The inhibition in vivo at 150 mg/kg/day (A549) was 79%, the Activity (SW-620 [7]) was “Active” and the “inhibition (INH)” value (SW-620 [8]) was 77%. The Activity (SW-620 [9]) was “Active”, the Activity (SW-620 [10]) was “Active” and the Activity (SW-620 [11]) was 35%. The inhibition in vivo at 150 mg/kg/day (HCT-116) was 93%, the inhibition in vivo at 25 mg/kg/day (SW-620 [12]) was 91% and the Activity (SW-620 [13]) was 60%. The inhibition in vivo at 150 mg/kg/day (HL-60) was over 100%, the inhibition in vivo at 10 mg/kg/day (SW-620 [14]) was 55% and the Activity (SW-620 [15]) was “Active”.
